Each block holds one molecule with its values, some of them ahead of it.
Columns and labels:
DMS-114 = assay: In vitro inhibition of lung DMS 114 cell line; assay type: functional, Homo sapiens
Method in brief: (§1)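 NCI 60-cell-line human tumor screen. Cells were grown 24 h after plating, then exposed 48 h to compound at 10⁻⁴, 10⁻⁵, 10⁻⁶, 10⁻⁷ and 10⁻⁸ M. Growth effect (percent inhibition or kill) was read spectrophotometrically by sulforhodamine B protein staining.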

K562 [1] = assay: In vitro inhibition of leukemia K-562 cell line.; assay type: functional, Homo sapiens; method in brief: as §1
K562 [2] = assay: In vitro inhibition of leukemia K-562 cell line; assay type: functional, Homo sapiens; method in brief: as §1
MOLT-4 = assay: In vitro inhibition of Leukemia Molt-4 cell line; assay type: functional, Homo sapiens; method in brief: as §1
SR = assay: In vitro inhibition of leukemia SR cell line; assay type: functional, Homo sapiens; method in brief: as §1
LOX IMVI = assay: In vitro inhibition of melanoma […] cell line; assay type: functional, Homo sapiens; method in brief: as §1
CCRF-CEM [3] = assay: In vitro inhibition leukemia CCRF-CEM cell line; assay type: functional, Homo sapiens; method in brief: as §1
CCRF-CEM [4] = assay: In vitro inhibition leukemia CCRF-CEM cell line growth; assay type: functional, Homo sapiens; method in brief: as §1
LXFL 529 [5] = assay: In vitro inhibition lung LXFL529 cell line; assay type: functional, Homo sapiens; method in brief: as §1
LXFL 529 [6] = assay: In vitro inhibition lung LXFL529 cell line growth; assay type: functional, Homo sapiens; method in brief: as §1
NCI-H522 [7] = assay: In vitro inhibition lung […] cell line; assay type: functional, Homo sapiens; method in brief: as §1
NCI-H522 [8] = assay: In vitro inhibition lung […] cell line growth; assay type: functional, Homo sapiens; method in brief: as §1
SNB-75 [9] = assay: In vitro inhibition CNS SNB-75 cell line; assay type: functional, Homo sapiens; method in brief: as §1
UO-31 [10] = assay: In vitro inhibition renal UO-31 cell line; assay type: functional, Homo sapiens; method in brief: as §1
UO-31 [11] = assay: In vitro inhibition renal UO-31 cell line growth.; assay type: functional, Homo sapiens; method in brief: as §1
SNB-75 [12] = assay: In vitro inhibition CNS SNB-75 cell line growth; assay type: functional, Homo sapiens; method in brief: as §1
Mus musculus [13] = assay: Mean biodistribution and elimination data in thyroid was reported 1 hr after administering compound intravenously in tumor-bearing female BALB-C mice.; assay type: ADME, organism-based, Thyroid gland; settings: in vivo, iv
Method in brief: (§2)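 Female Balb-C mice bearing Line-1 spontaneous lung carcinoma were used 1 week after inoculation of 10⁶ cells. The iodine-125-labeled compound was given in normal saline, filter-sterilized, by lateral tail vein injection under ether anesthesia. At set times the mice were killed and the organs excised, rinsed, blotted and weighed. Activity was gamma-counted and reported as percent injected dose/gram tissue; thyroid was reported as percent injected dose/tissue.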

Mus musculus [14] = assay: Mean biodistribution and elimination data in thyroid was reported 24 hr after administering compound intravenously in tumor-bearing female BALB-C mice.; assay type: ADME, organism-based, Thyroid gland; settings: in vivo, iv; method in brief: as §2
Mus musculus [15] = assay: Mean biodistribution and elimination data in thyroid was reported 4 hr after administering compound intravenously in tumor-bearing female BALB-C mice.; assay type: ADME, organism-based, Thyroid gland; settings: in vivo, iv; method in brief: as §2
Mus musculus [16] = assay: Mean biodistribution and elimination data in urine was reported 24 h after administering compound intravenously in tumor-bearing female BALB-C mice.; assay type: ADME, organism-based; settings: in vivo, iv
Method in brief: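 Tumor-bearing female Balb-C mice (Line-1 lung carcinoma) received the ¹²⁵I-labeled compound in normal saline by tail vein injection under ether anesthesia. Urine radioactivity was gamma-counted and expressed as percent injected dose per total sample. Urine was also analyzed by TLC (solvent E) using UV and radioscanning.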

Mus musculus [17] = assay: Mean biodistribution and elimination data in blood was reported 1 h after administering compound intravenously in tumor-bearing female BALB-C mice.; assay type: ADME, organism-based; settings: in vivo, iv; method in brief: as §2
Mus musculus [18] = assay: Mean biodistribution and elimination data in blood was reported 24 hr after administering compound intravenously in tumor-bearing female BALB-C mice.; assay type: ADME, organism-based; settings: in vivo, iv; method in brief: as §2
Mus musculus [19] = assay: Mean biodistribution and elimination data in blood was reported 4 hr after administering compound intravenously in tumor-bearing female BALB-C mice.; assay type: ADME, organism-based; settings: in vivo, iv; method in brief: as §2
Mus musculus [20] = assay: Mean biodistribution and elimination data in kidney was reported 1 hr after administering compound intravenously in tumor-bearing female BALB-C mice.; assay type: ADME, organism-based; settings: in vivo, iv; method in brief: as §2
Mus musculus [21] = assay: Mean biodistribution and elimination data in kidney was reported 24 hr after administering compound intravenously in tumor-bearing female BALB-C mice.; assay type: ADME, organism-based; settings: in vivo, iv; method in brief: as §2
Mus musculus [22] = assay: Mean biodistribution and elimination data in kidney was reported 4 hr after administering compound intravenously in tumor-bearing female BALB-C mice.; assay type: ADME, organism-based; settings: in vivo, iv; method in brief: as §2
Mus musculus [23] = assay: Mean biodistribution and elimination data in liver was reported 1 hr after administering compound intravenously in tumor-bearing female BALB-C mice.; assay type: ADME, organism-based; settings: in vivo, iv; method in brief: as §2
Mus musculus [24] = assay: Mean biodistribution and elimination data in liver was reported 24 h after administering compound intravenously in tumor-bearing female BALB-C mice.; assay type: ADME, organism-based; settings: in vivo, iv; method in brief: as §2
Mus musculus [25] = assay: Mean biodistribution and elimination data in liver was reported 4 hr after administering compound intravenously in tumor-bearing female BALB-C mice.; assay type: ADME, organism-based; settings: in vivo, iv; method in brief: as §2
Mus musculus [26] = assay: Mean biodistribution and elimination data in lung was reported 1 hr after administering compound intravenously in tumor-bearing female BALB-C mice.; assay type: ADME, organism-based; settings: in vivo, iv; method in brief: as §2
Mus musculus [27] = assay: Mean biodistribution and elimination data in lung was reported 24 hr after administering compound intravenously in tumor-bearing female BALB-C mice.; assay type: ADME, organism-based; settings: in vivo, iv; method in brief: as §2
Mus musculus [28] = assay: Mean biodistribution and elimination data in lung was reported 4 hr after administering compound intravenously in tumor-bearing female BALB-C mice.; assay type: ADME, organism-based; settings: in vivo, iv; method in brief: as §2
Mus musculus [29] = assay: Mean biodistribution and elimination data in tumoe was reported 24 h after administering compound intravenously in tumor-bearing female BALB-C mice.; assay type: ADME, organism-based; settings: in vivo, iv; method in brief: as §2
Mus musculus [30] = assay: Mean biodistribution and elimination data in tumor was reported 1 hr after administering compound intravenously in tumor-bearing female BALB-C mice.; assay type: ADME, organism-based; settings: in vivo, iv; method in brief: as §2
Mus musculus [31] = assay: Mean biodistribution and elimination data in tumor was reported 4 hr after administering compound intravenously in tumor-bearing female BALB-C mice.; assay type: ADME, organism-based; settings: in vivo, iv; method in brief: as §2
HOP-18 [32] = assay: In vitro inhibition lung HOP-18 cell line; assay type: functional, Homo sapiens; method in brief: as §1
HOP-18 [33] = assay: In vitro inhibition lung HOP-18 cell line growth; assay type: functional, Homo sapiens; method in brief: as §1

SMILES: C#CCOCn1cnc2c(Cl)ncnc21
- Cell growth (DMS-114): 21%
- Inhibition (DMS-114): 79%
- Cell growth (K562 [1]): 34.8%
- Inhibition (K562 [2]): 65.2%
- Cell growth (MOLT-4): 40.7%
- Inhibition (MOLT-4): 59.3%
- Cell growth (SR): 38.4%
- Inhibition (SR): 61.6%
- Cell growth (LOX IMVI): 33.5%
- Inhibition (LOX IMVI): 66.5%

SMILES: C#CCOCn1cnc2c(Sc3c([N+](=O)[O-])ncn3C)ncnc21
- Cell growth (CCRF-CEM [3]): 50%
- Inhibition (CCRF-CEM [4]): 50%
- Cell growth (LXFL 529 [5]): 37%
- Inhibition (LXFL 529 [6]): 63%
- Cell growth (NCI-H522 [7]): 32%
- Inhibition (NCI-H522 [8]): 68%
- Cell growth (SNB-75 [9]): -14%
- Cell growth (UO-31 [10]): 48%
- Inhibition (UO-31 [11]): 52%

SMILES: C#CCOCn1cnc2c(S)ncnc21
- Cell growth (SNB-75 [9]): 0%
- Inhibition (SNB-75 [12]): 100%

- ID/thyroid (Mus musculus [13]): 1.29%
- ID/thyroid (Mus musculus [14]): 3.49%
- ID/thyroid (Mus musculus [15]): 3.61%
- ID/animal (Mus musculus [16]): 94.36%
- ID/g (Mus musculus [17]): 3.15%
- ID/g (Mus musculus [18]): 0.34%
- ID/g (Mus musculus [19]): 1.33%
- ID/g (Mus musculus [20]): 3.68%
- ID/g (Mus musculus [21]): 0.2%
- ID/g (Mus musculus [22]): 1%
- ID/g (Mus musculus [23]): 3.4%
- ID/g (Mus musculus [24]): 0.33%
- ID/g (Mus musculus [25]): 1.34%
- ID/g (Mus musculus [26]): 3.41%
- ID/g (Mus musculus [27]): 0.35%
- ID/g (Mus musculus [28]): 1.3%
- ID/g (Mus musculus [29]): 0.06%
- ID/g (Mus musculus [30]): 1.5%
- ID/g (Mus musculus [31]): 0.6%
SMILES: Nc1ncnc2c1ncn2COC/C=C/I
- Cell growth (CCRF-CEM [3]): 47.4%
- Inhibition (CCRF-CEM [4]): 52.6%
- Cell growth (HOP-18 [32]): 21.2%
- Cell growth (SNB-75 [9]): 25.2%
- Inhibition (SNB-75 [12]): 74.8%
- Inhibition (HOP-18 [33]): 78.8%
